Test results as given in the RNAGym collection of RNA variant scans (doi:10.1101/gad.245936.114).
Fewer inactive variants are shown than the library holds.

B1: tRNA (parent)
chain: CUCUCGGUAGCCAAGUUGGUUUAAGGCGCAAGACUUUAAUUUAUCACUACGAAAUCUUGAGAUCGGGCGUUCGACUCGCCCCCGGGAGAUUUUUUCCUCGAGCAA

Variants of: B1
Experiment: nonsense suppression (GFP-seq) (ratio to wild type); higher = more function; SUP4oc tRNA, yeast GFP reporter sort-seq
How it was run: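 Each variant's nonsense suppression (GFPSEQ) is a cell-share-weighted bin median GFP/RFP relative to the unmutated parent tRNA. Yeast with genome-integrated tRNA variants from a ~3% random-mutation library, a galactose-driven GFP ochre reporter and RFP were grown in raffinose/galactose medium with 80 mg/L adenine, then sorted into GFP/RFP bins for Illumina sequencing. Variants needed ≥100 reads and ≥30 cells.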

Nonsense suppression, 0.0309:
CUCUCGAUAGCCAAGUUGGUUUAAGGCGCUAGACUUUAAUUUAUCACUACGAAAUCUUGAGAUCGGGCGUUCGACUCGCCCCCGGGAGAUUUUUUCCUCGAGCAA

Nonsense suppression, 0.186:
CUCUCUGUAGCCAAGUUGGAUUAAGGCGCAAGACUUUAAUUUAUCACUACGAAAUCUUGAGAUCGGGCGUUCGACUCGCCCCGGGGAGAUUUUUUCCUCGAGCAA

Nonsense suppression, ≤ 0.026:
CUCUCGAUAGCCAAGUUGGUUUAAGGCGCAAGACGUUAAUUUAUCACUACGAAAUCUUAAGAUCGGGCGUUCGACUCGCCCCCGGGAGAUUUUUUCCUCGAGCAA
CUCUCGAUCGCCAAGUUGGUUUAAGGCGCAAGACUUUAAUUUAUCACUACGAAGUCUUGAGAUCGGGCGUUCGACUCGCCCCCGGGAGAUUUUUUCCUCGAGCAA
CUCUCUGUAGUCUAGUUGGUUUAAGGCGCAAGACUUUAAUUUAUCACUACGAAAUCUUGAGAUCGGGCGUUCGACUCGCCCCCGGGAGAUUUUUUCCUCGAGCAA
CUCUCUCUAGCCAAGUUGGUUUAAGGCGCAAGUCUUUAAUUUAUCACUACGAAAUCUUGAGAUCGGGCGUUCGACUCGCCCCCGGGAGAUUUUUUCCUCGAGCAA
CUCUCGAUAGCCAAGUUGGUUUAAGGCGCAAGACUUUAAUUUAUCACUACGAAAUCUUGAGAUCGGGCGUUCGACCCGCCCCCGGGAUAUUUUUUCCUCGAGCAA
CUCUCGAUAGCCAAGUUGGGUUAAGGCGCAAGACUUUAAUUUAUCACUACGAAAUCUUGAGAUCGGGCGUUCGACUCGCCCCCGGGAGAUUUUUUCCUCGAGCAA
CUCUCUGUAGCCAAGCCGUUUUAAGGCGCAAGACUUUAAUUUAUCACUACGAAAUCUUGAGAUCGGGCGUUCGACUCGCCCCCGGGAGAUUUUUUCCUCGAGCAA
CUCUCGAUAGCCAAGUUGGUUUAAGGCUCAAGAAUUUAAUUUAUCACUACGAAAUCUUGAGAUCGGGCGUUCGACUCGCCCCCGGGAGAUUUUUUCCUCGAGCAA
CUCUCGAUAUCCAAGUUGGAUUAAGGCGCAAGACGUUAAUUUAUCACUACGAAAUCGUGAGACCGGGCGUUCGACUCGCCCCCGGGAGAUUUUUUCCUCGAGCAA
CUCUCGAUAGCCAAGUUGGGUUAAGGCGCAAGAUUUUAAUUUAUCACUACGAAAUCCUGAGAUAGGGCGUUCGACUCGUCCCCGGGACAUUUUUUCCUCGAGCAA
CUCUCUGUAGCCAAGUUGGUUUAAGGCGCAAGACUUUAAUUUAUCACUACGAAAUCUUGAGAUCGGGCGUUCGACUCGCCACCGGGAGAUUUUUUCCUCGAGCAA
CUCUCUGUAGCCAAGUUGGUUUAAGGCGCAAGACUUUAAUUUAUCACUACGAAAUCAUGAGAUCGGGCGUUCGACUCGCCCCCGGGAGAUUUUUUCCUCGAGCAA
CUCUCUGUAGCCAAGUUGGUUUAAGGCGCAAGACUUUAAUUUAUCACUACGAAAUCUUGAGAGCGGGCGUCCGACUCGCCCCCGUGAGCUUUUUUCCUCGAGCAA
CUCUCGAUAGUCAAGUUGGUUUAAGGCGCAAGACAUUAAUUUAUCACUACGAACUCUUGAGAUUGGGCGUUCGACUCGCCCCGGGGAGAUUUUUUCCUCGAGCAA
CUCUCGAUAGCCAAGUCGGUUUAGGGCGCAAUACUUUAAUUUAUCACUACGAAAUCUUGAGAUCGGGCGUCCGACUCGCCCCCGGGUGAUUUUUUCCUCGAGCAA
CUCUCGAUAGCCAAGUUGGUUUAAGUCGAAAGACUUUAAUUUAUCACUACGAAAUCUUGAGAUCGGGCGUUCGACUCGCCCCCGGGAGAUUUUUUCCUCGAGCAA
CUCUCGAUAGCCAAGUUGGUUUAAGGCGCAAGACUUUAAUUUAUCACUACGAAAUCUUAAGAUCGGGCGUGCAACUCGCCCCCAUGAGAUUUUUUCCUCGAGCAA
CUCUCGAUAGCCAAGUUGGUUUAAGGCGCAAGACUUUAAUUUAUCACUACGAAAUCUUGAGAUCGGGCGUUCGACUCGCCCCCGGUAGAUUUUUUCCUCGAGCAA
CUCUCCGUAGCCAAGUUGGUUUAAGGCGCAAGACGUUAAUUUAUCACUACGAAAUCUUGAGAUCGGGCGUUCGACUCGCCCCCGGGAGAUUUUUUCCUCGAGCAA
CUCUCGAUAGCCAAGUUGGUUUAUGGCGCAAGACUUUAAUUUAUCACUACGAAAUCUUGAGAUCGGGCGUUCGAUUCCCCCCCGGGAGAUUUUUUCCUCGAGCAA
CUCUCGAUAGCCUAGUUGGUUUAAGGCGCAAGACUUUAAUUUAUCACUACGAAAUCUGGAGAUCGGGCGUUCGACUCGCCCCCGGCAGAUUUUUUCCUCGAGCAA
CUCUCGAUAGCCAAGUUGGUUUAAUGCGCAAGACUUUAAUUUAUCACUACGAAAUCUUGAGAUCGGGCGUUCGACUCGCCCCCGGGAGAUUUUUUCCUCGAGCAA
CUCUCCGUAGCCAAGUUGGAUUAAGGCGCAAGACUUUAAUUUAUCACUACGAAAUCUUGAGAUCGGGCGUUCGACUCGCCCCCGGGAGAUUUUUUCCUCGAGCAA
CUCUCCGUAGCCAAGUUGGGUUAAGGCGCAAGACUUUAAUUUAUCACUACGAAAUCUUGAGAUCGGGCGUUCGACUCGCCCCCGGGAGAUUUUUUCCUCGAGCAA

Nonsense suppression, 0.923:
CUCUCUGUAGCCAAGUUGGUUUAAGGCGCAAGACUUUAAUUUAUCACUACGAAAUCUUGAGAUCGGGCGUUCGACUCGCCCCGGGGAGAUUUUUUCCUCGAGCAA
